LGR2 inh = inhibitors of bursicon-induced Drosophila LGR2 receptor cAMP signaling | HEK293 LGR2, CRE-luciferase, bursicon-stimulated, 4 h | hit rate 0.35% among 380,000 | inhibition, % at 9.99 µM;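 active means drop in luminescence signal, shown as inhibition above about 50% in the replicate tests, limit read from the data, passing the limit was not always enough; inconclusive means probably only some replicates passing the limit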;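 further: agonist challenge used bursicon conditioned medium at about half maximal strength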
FN deposit inh = fibronectin deposition inhibition; AH1F fibroblasts, Alexa488-fibronectin deposition fluorescence, overnight; AID 743247; inhibition, % at 12.6 µM; hit rate 0.086% among 350,000;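 active means mean inhibition across replicates of 30% or more, regardless of how many single replicates reach that level; inconclusive means mean under 30% yet at least half of replicates reach 30%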
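Material: AH1F fibroblasts assembling fluorescent fibronectin matrix; amount: 10000 AH1F cells/well; medium: DMEM, 2% serum; reagent: Alexa488-fibronectin, 24 nM final in well; dosing: single compound dose, delivered by pin transfer; incubation: 1 h adhesion, overnight exposure; detection: fluorescence after three HBSS washes, excitation 485 nm, emission 525 nm; measure: fibronectin deposition inhibition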
XiGFP reactiv = reactivates the inactive X chromosome in mouse fibroblasts. hit rate 0.055% among 360,000. activation, % at 7.58 µM. XiGFP mouse fibroblasts, % GFP-positive cells imaging, 3 d; cells co-treated with 5-aza-dC sensitizer; scaled so ellipticine positive control = 100%;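 active means mean normalized replicate activation at least 10% and every replicate at or above 10%; inconclusive means only one of the two criteria met; inactive means mean below 10% and not all replicates reach 10%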
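Material: XiGFP fibroblasts, SV40-immortalized. Buffer or medium: DMEM plus 5-aza-dC sensitizer. Compound: single concentration per compound, delivered by pin transfer. Times: 3 days compound exposure. Controls: ellipticine 6 µM.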
EWS-Fli block = EWS/Fli transcriptional activity inhibition. hit rate 0.67% among 350,000. AID 651661. A673 NR0B1-luciferase reporter, viability-normalised. inhibition, % at 12.6 µM;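 active means mean inhibition of at least 50% after viability correction, with every replicate also passing that limit; inconclusive means mean reaches 50% but only one of two replicates passes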;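 further: firefly luciferase signal divided by Alamar Blue viability fluorescence both relative to DMSO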
TROY signal inh = inhibitors of TROY-dependent NF-kB signaling; AID 1347056; hit rate 0.98% among 360,000; inhibition, % at 10 µM; Q293 LMP1-TROYcd NF-kB luciferase reporter, 4 h;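 active means compounds whose plate-normalised and pattern-corrected inhibition of the luciferase reporter signal at the single screening dose is 50% or more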
TWEAK-Fn14 inh = blocks TWEAK-Fn14 interaction in a reporter cell assay. hit rate 2% among 360,000. inhibition, % at 10 µM. TWEAK-stimulated Fn14 reporter cells, luciferase luminescence, 8 h. AID 1159606; in the data active means inhibition above about 50%
Each line names hits and unclear results; the compound was inactive in the other large screens. Sampled rows, rich in hits. Any-hit rate of the full collection: about 2.3%.

CC1=NNC(=O)C1CC(=O)N/N=C/c1cccs1 (stereo unspecified)	TROY signal inh 54
Cc1ccc(S(=O)(=O)N2[C@@H](c3ccc(Br)cc3)C(C(=O)O)=CC[C@H]2c2ccc(Cl)c(Cl)c2)cc1	TROY signal inh 62
CCN(CC)c1ccc(/C=c2\sc3nc4ccccc4n3c2=O)c(O)c1	TROY signal inh 54, TWEAK-Fn14 inh 67 (no result: FN deposit inh)
N=c1oc2ccccc2cc1C(=O)Nc1ccccc1	TWEAK-Fn14 inh 78
COc1ccc(CCN(C(=O)c2ccc(F)cc2)C2=CC3CCC(C2)N3C)cc1OC (stereo unspecified)	TWEAK-Fn14 inh 68 (no result: LGR2 inh, FN deposit inh, XiGFP reactiv, EWS-Fli block)
Cc1ccccc1-c1ccc([C@H]2[C@H]3CN(C(=O)NC4CCCC4)CC(=O)N3[C@H]2CO)cc1	none (no result: FN deposit inh, TROY signal inh, TWEAK-Fn14 inh)
C[C@H](CO)N1C[C@H](C)[C@@H](CN(C)Cc2ccc3c(c2)OCO3)Oc2c(NC(=O)Nc3ccc(C(F)(F)F)cc3)cccc2C1=O	LGR2 inh 60 (no result: TROY signal inh, TWEAK-Fn14 inh)
CCC(c1nc2ccccc2[nH]1)n1c(C)nc2ccccc21 (stereo unspecified)	none (no result: TROY signal inh, TWEAK-Fn14 inh)
CN1CCc2c(sc(/N=C/c3cc(Cl)ccc3O)c2C#N)C1	TROY signal inh 74, TWEAK-Fn14 inh 65
N=c1oc2cc(O)ccc2cc1C(=O)Nc1ccc(Br)cc1	TWEAK-Fn14 inh 72
N#CC1c2ccccc2C=CN1C(=O)N(c1ccccc1)c1ccccc1 (stereo unspecified)	TWEAK-Fn14 inh 94 (no result: LGR2 inh)
CC(C)c1ccc(OCC(=O)NN2C(=O)c3ccccc3C2=O)c(Br)c1	TWEAK-Fn14 inh 69
COc1nc(=O)n(C2C=CC(=O)O2)cc1F (stereo unspecified)	TWEAK-Fn14 inh 64
Cc1ccc(NC(=O)COc2ccccc2C(N)=O)cc1S(=O)(=O)N1CCCCCC1	TWEAK-Fn14 inh 58
CC(=O)N1CCc2cc(Br)cc(S(=O)(=O)NCCCN(C)Cc3ccccc3)c21	TWEAK-Fn14 inh 98
COc1ccc(C2NCCc3c2[nH]c2ccccc32)cc1COc1ccc(F)cc1 (stereo unspecified)	EWS-Fli block 78 (no result: LGR2 inh)
COc1ccc(C2NCCc3c2[nH]c2ccccc32)cc1CN1CCc2cc(OC)c(OC)cc2C1C (stereo unspecified)	none (no result: LGR2 inh, FN deposit inh, XiGFP reactiv, EWS-Fli block)
C[C@@H]1CN([C@H](C)CO)S(=O)(=O)c2ccc(-c3ccc(F)cc3)cc2O[C@@H]1CN(C)C	none (no result: TROY signal inh, TWEAK-Fn14 inh)
O=C(NCC[C@@H]1CC[C@@H](NC(=O)C2CCOCC2)[C@@H](CO)O1)c1ccc(F)cc1	none (no result: TROY signal inh, TWEAK-Fn14 inh)
Cc1cc(C(=O)CSc2nnc(-c3ccco3)o2)c(C)n1CC1COc2ccccc2O1 (stereo unspecified)	TWEAK-Fn14 inh 85 (no result: LGR2 inh, FN deposit inh, XiGFP reactiv, EWS-Fli block, TROY signal inh)
Cc1cc(C(=O)COC(=O)c2ccc(O)cc2)c(C)n1CC1CCCO1 (stereo unspecified)	TROY signal inh 62 (no result: LGR2 inh)
CN1C/C(=C/c2cccnc2)C(=O)/C(=C/c2cccnc2)C1	TWEAK-Fn14 inh 65 (no result: EWS-Fli block)
COc1ccc(NC(=O)C2Cc3c(-c4cccc(NC(C)=O)c4)ccnc3O2)cn1 (stereo unspecified)	EWS-Fli block 63
O=C(C[C@@H]1CC[C@@H]2[C@H](COC[C@@H](O)CN2CC2CCOCC2)O1)N1CCOCC1	none (no result: TROY signal inh, TWEAK-Fn14 inh)
CCOC(=O)c1cc(-c2ccccc2)sc1NC(=O)C(C)(C)C	TWEAK-Fn14 inh 96 (no result: LGR2 inh, FN deposit inh, XiGFP reactiv, EWS-Fli block)
CCCc1cc(=O)[nH]c(SCC(=O)Nc2ccc(Br)cc2)n1	none
COc1ccc(CCNC(=O)c2nnn(-c3ccccc3OC)c2N)cc1OC	none (no result: LGR2 inh, XiGFP reactiv, EWS-Fli block)
OC(CSc1ccccc1Cl)CN1CCN(c2ccccc2F)CC1 (stereo unspecified)	TROY signal inh 63 (no result: XiGFP reactiv, EWS-Fli block)
C[C@H](CO)N1C[C@H](C)[C@H](CN(C)C(=O)CCC(F)(F)F)OCCCC[C@H](C)Oc2ccc(NC(=O)NC3CCCCC3)cc2C1=O	none (no result: FN deposit inh, TROY signal inh, TWEAK-Fn14 inh)
CCN(CC)c1ccc2c(Cl)cc(=O)oc2c1	none (no result: LGR2 inh, XiGFP reactiv, EWS-Fli block, TROY signal inh, TWEAK-Fn14 inh)
c1ccc2[nH]c(CSc3nnc(-c4ccncc4)o3)nc2c1	TWEAK-Fn14 inh 58 (no result: LGR2 inh, FN deposit inh, XiGFP reactiv, EWS-Fli block, TROY signal inh)
O=C(Cn1ncc(Cl)c(Cl)c1=O)N1CCN(S(=O)(=O)c2ccc3ccccc3c2)CC1	TROY signal inh 67, TWEAK-Fn14 inh 97 (no result: EWS-Fli block)
COc1ccc(OC)c(NC(=O)c2nc3ccccc3s2)c1	none
CCn1cc(C(=O)NC(C)C23CC4CC(CC(C4)C2)C3)cn1 (stereo unspecified)	none
CC(C)CC#Cc1ccc2c(c1)O[C@@H](CN(C)C(=O)Nc1ccccc1)[C@@H](C)CN([C@H](C)CO)S2(=O)=O	none (no result: TROY signal inh, TWEAK-Fn14 inh)
CCOc1ccc(-n2c(C)c(C(=O)OC)c3cc(O)ccc32)cc1	none
O=C(Nc1ccccc1)C1COc2ccccc2O1 (stereo unspecified)	TWEAK-Fn14 inh 80
CCOc1ccc(-n2c(C)c(C(C)=O)c3cc(O)ccc32)cc1	TWEAK-Fn14 inh 64
COc1cccc(N(C(=O)CCl)C(C(=O)NCCc2ccccc2)c2cccs2)c1 (stereo unspecified)	TWEAK-Fn14 inh 59 (no result: XiGFP reactiv, EWS-Fli block)
O=C(Nc1ccc(-c2nc3ccccc3s2)cc1)C1=COCCO1	LGR2 inh 95, TROY signal inh 77, TWEAK-Fn14 inh 91 (no result: EWS-Fli block)
CCOc1ccc(-c2cc(CCCC(=O)Nc3cccc(OC)c3)no2)cc1	EWS-Fli block 64, TWEAK-Fn14 inh 57
COc1ccc(CNC(=O)C[C@H]2C[C@H]3c4cc(NC(=O)CC5CC5)ccc4O[C@H]3[C@@H](CO)O2)cc1	none (no result: TROY signal inh, TWEAK-Fn14 inh)
COCC(=O)N1CC2(CN[C@H](CO)c3c2c2ccc(OC)cc2n3C)C1	none (no result: FN deposit inh, TROY signal inh, TWEAK-Fn14 inh)
CC(=O)Nc1cccc2c1O[C@@H](CN(C)C(C)=O)[C@H](C)CN(C)C2=O	none (no result: LGR2 inh, EWS-Fli block, TROY signal inh, TWEAK-Fn14 inh)
CC1(C)Oc2ccc(NC(=O)C3COc4ccccc4O3)cc2O1 (stereo unspecified)	TROY signal inh 54 (no result: LGR2 inh, XiGFP reactiv, EWS-Fli block)
CN1/C(=C\C(=O)c2ccco2)C(C)(C)c2ccccc21	TWEAK-Fn14 inh 61 (no result: FN deposit inh, XiGFP reactiv)
CN(C)C(=O)C[C@H]1C[C@H]2c3cc(NS(=O)(=O)c4ccc(F)cc4)ccc3O[C@H]2[C@@H](CO)O1	none (no result: TROY signal inh, TWEAK-Fn14 inh)
O=C(C=Cc1ccccn1)c1ccccc1	LGR2 inh inconclusive, TWEAK-Fn14 inh 82
O=C(COC(=O)c1ccc(Cl)c(S(=O)(=O)N2CCCCCC2)c1)Nc1ccccc1	TROY signal inh 58 (no result: LGR2 inh)
CC(NC(=O)Cn1ncc(Cl)c(Cl)c1=O)C12CC3CC(CC(C3)C1)C2 (stereo unspecified)	TROY signal inh 87, TWEAK-Fn14 inh 103 (no result: LGR2 inh, FN deposit inh, XiGFP reactiv, EWS-Fli block)
CCCN1C[C@@H](C)[C@@H](OC)CN(C)C(=O)c2ccc(NC(=O)Nc3c(C)noc3C)cc2OC[C@@H]1C	none (no result: TROY signal inh, TWEAK-Fn14 inh)
O=C(c1cccc(F)c1)N1CCCCN2[C@H](CO)[C@H](c3ccc(-c4cccnc4)cc3)[C@@H]2C1	none (no result: FN deposit inh, EWS-Fli block, TROY signal inh, TWEAK-Fn14 inh)
